Screening results (PubChem BioAssay)
NF-kB neuron act – activators of NF-kB expression in neurons, primary screen, cell-based, HTS; human neuronal cells, NF-kB reporter expression; hits give high values; fold change at 12.5 µM; 1.6% of 190,000 active; in the data active = fold change above about 3.3
STAT1 inh – STAT1 signaling inhibitors, primary screen, cell-based, HTS, luciferase reporter. NIH 3T3 STAT1-luciferase reporter, IFN-gamma, luminescence. inhibition, % at 5.5 µM. 0.35% of 200,000 active;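 active = inhibition above a set limit, the mean inhibition across all tested compounds plus 3 SD, cut at about 34% in these data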;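 also: 0% = IFN-gamma with DMSO and 100% = IFN-gamma with 300 µM nifuroxazide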
STAT3 act-1 – IL-6 driven STAT3 reporter potentiators, primary screen, U3A cells, luciferase, luminescence, MLSCN library. IL-6 STAT3-luciferase reporter; 100% = signal with IL-6 EC80 alone. activation (% of control), % at 5.6 µM. 0.91% of 190,000 active. AID 871, 2007;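 active = activation above the screen-wide mean of compound activation plus 3 SD, cut at about 130% in these data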;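 also: 0% = background luminescence of wells with medium and substrate only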
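Test system: human U3A cells carrying STAT3-luciferase construct; control set: IL-6-only wells as 100% reference; timing: compound pre-incubation 1 h before IL-6, then 6 h stimulation at 37 °C; also added: IL-6 stimulus at 33 ng/mL final; evaluation: % activation versus median of IL-6-stimulated wells; detection: reporter luminescence signal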
APP 5'UTR act – activators of APP 5'UTR luciferase reporter, primary screen, SH-SY5Y cells; SH-SY5Y APP 5'UTR luciferase reporter, luminescence; zero percent = DMSO vehicle wells; activation, % at 2 µM; 1% of 190,000 active;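 active = activation above a set limit, based on mean plus 3 SD of controls, cut at about 140% in these data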
STAT3 blocker – IL-6 driven STAT3 reporter inhibitors, primary screen, U3A cells, luciferase, luminescence, MLSCN library; IL-6 STAT3-luciferase reporter; host cell line lacks STAT1; inhibition, % at 5.5 µM; 0.89% of 190,000 active;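 active = inhibition above the mean inhibition across all screened compounds plus 3 SD, cut at about 44% in these data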;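 also: 0% = DMSO only wells and 100% = 100 µM nifuroxazide control wells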
STAT1 act-1 – STAT1 signaling activators, primary screen, cell-based, HTS, luciferase reporter | NIH 3T3 STAT1-luciferase reporter, IFN-gamma, luminescence; 100% = IFN-gamma alone, no compound | activation (% of control), % at 5.5 µM | 2.6% of 200,000 active | AID 932, 2007;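 active = activation above the screen-wide mean activation plus 3 SD, cut at about 130% in these data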;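 also: raw ratio to IFN-gamma control signal so 100% means no change and 0% no light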
STAT3 act-2 – STAT3 reporter potentiators, retest of hits, confirmation, U3A cells, luciferase, luminescence. 64% of 1,200 active. AID 1267, 2008. IL-6 potentiation; U3A cells lack STAT1; 100 means same as IL-6 alone. shares compounds with STAT3 act-1. potentiation (% of control), % at 5.7 µM;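 active = percent activation of the STAT3 luciferase reporter above a set limit taken from the earlier primary screen, cut at about 130% in these data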;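 also: 0% = background signal of medium plus substrate and 100% = median of IL-6 with DMSO wells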
NFkB act STAT3ct – NF-kB reporter activators in human cells, counter-screen for STAT3 activator project; shares compounds with STAT3 act-1; NF-kappaB reporter activation; activation (% of control), % at 5.7 µM; 11% of 1,200 active; in the data active = activation above about 120%;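 also: reporter induced by TNF-alpha stimulation; 100% = median of stimulated DMSO wells and 0% = no signal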
STAT1 act-2 – STAT1 reporter activators, IFN-gamma induced, counter-screen for STAT3 activator project, cell-based, NIH 3T3, luciferase luminescence. shares compounds with STAT3 act-1. NIH 3T3 STAT1-luciferase reporter. activation (% of control), % at 5.7 µM. 13% of 1,200 active. AID 1318, 2008;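 active = activation above the solvent-only control well mean plus 3 SD, set per screening run, cut at about 120% in these data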;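 also: 100% = IFN-gamma with DMSO median signal so 100% means no change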
Numbers without * were called inactive; . = no result given. Most compounds without a hit are left out; they make up all but 4.9% or so of the library.

SMILES	NF-kB neuron act	STAT1 inh	STAT3 act-1	APP 5'UTR act	STAT3 blocker	STAT1 act-1	STAT3 act-2	NFkB act STAT3ct	STAT1 act-2
CCN(CC)S(=O)(=O)c1ccc(-n2c(=O)c(C(C)C)c(C)n2C)cc1	0.95	-1	106	-15	-5	99	.	.	.
COc1ccc(/C=C/C(=O)c2ccc(NC(=O)c3cccs3)cc2)cc1OC	0.98	-8	94	44	10	108	.	.	.
Cc1c(C(=O)NCC2CCCO2)oc2ccc(S(=O)(=O)N3CCCC3)cc12 (stereo not drawn)	0.37	-8	94	-7	12	106	.	.	.
N/C(=N\OC(=O)c1ccc(Cl)cc1Cl)c1ccc(Cl)cc1	1.5	-31	72	15	43	128	.	.	.
CSc1nc(O)c(/C=C2\C=Nc3ccccc32)[nH]1	1.5	-23	138*	5	-45	121	146*	112	123*
Cc1cccc(NC(=S)N=Nc2c(O)n(CN3CCOCC3)c3ccccc23)c1C	1.1	-2	117	-22	-18	102	.	.	.
CSc1ccc(/C=N/NC(=O)CNc2ccc3ccccc3c2)cc1	0.7	0	146*	19	-48	100	140*	107	98
N#CC1=C2N=C(N)c3ccccc3N2C2=C(C(=O)CCC2)C1c1ccc(Cl)cc1 (stereo not drawn)	0.45	8	183*	-8	-96	93	149*	97	97
CCOC(=O)c1nnn(-c2nonc2N)c1-c1ccc(F)cc1	1.2	4	110	-44	-3	96	.	.	.
COc1ccc(C(=O)n2nc(C)cc2Nc2ccccc2)cc1	2.7	-24	167*	4	-70	122	153*	119	136*
COC(=O)[C@@]1(Cc2ccccc2)[C@H]2c3cc(C(=O)N4CCCC4)n(Cc4ccsc4Br)c3C[C@H]2CN1C(=O)c1ccccc1	0.75	6	103	8	-7	95	.	.	.
Nc1nc(-c2ccc3c(c2)CCO3)cs1	1.7	-27	110	45	-5	125	.	.	.
Cc1ccc(CNC(=O)c2ccc(Cl)cc2[N+](=O)[O-])cc1	1.1	3	99	18	3	97	.	.	.
CN1CCC(N(C)C(=O)c2cc(=O)c3ccccc3o2)CC1	1.1	-4	102	-10	4	104	.	.	.
O=C1C=C(NCc2ccccc2)c2ccccc2C1=O	0.4	9	146*	-9	-48	90	132	98	92
CN(Cc1ccccc1)Cc1c[nH]c2ccccc12	1.1	-2	158*	5	-64	102	141*	102	95
c1ccc(-c2csc(Nc3cccnc3)n2)nc1	1.4	-34	98	20	6	127	.	.	.
Cc1ccc(CN2C(=O)N/C(=C/c3ccc4c(c3)n(C)c(=O)n4C)C2=O)cc1	1.4	32	69	-24	38	70	.	.	.
CN(CCCNC(=O)CSc1cc(=O)n(C)c2cc(Cl)ccc12)Cc1ccccc1	0.95	3	100	-13	5	95	.	.	.
CC1=C(C(=O)OC2CCCC2)C(c2coc3ccccc3c2=O)C2=C(CCCC2=O)N1 (stereo not drawn)	1.1	3	137*	4	-37	99	125	95	92
COCc1cc(C)nc2sc(C(=O)NN)c(-n3cccc3)c12	1.2	5	137*	-6	-37	97	139*	118	101
O=C(Nc1nc(-c2ccc(Cl)cc2Cl)cs1)c1ccc(OCC2CCCO2)cc1 (stereo not drawn)	0.52	-9	98	11	5	108	.	.	.
Oc1cccc(C2c3[nH]c4ccccc4c3CCN2Cc2ccc3c(c2)CCO3)c1 (stereo not drawn)	0.9	12	141*	2	-44	87	142*	104	94
CN(C)C(CN1C(=O)C2CC=CCC2C1=O)c1cn(C)c2ccccc12 (stereo not drawn)	0.91	11	153*	-6	-58	90	149*	104	90
N#C/C(=C\c1ccco1)Sc1nc2ccccc2s1	1.2	-4	138*	0	-45	104	122	107	103
SMILES	NF-kB neuron act	STAT1 inh	STAT3 act-1	APP 5'UTR act	STAT3 blocker	STAT1 act-1	STAT3 act-2	NFkB act STAT3ct	STAT1 act-2
Cc1cc(Nc2nc(Cl)c(Cl)cc2Cl)n(-c2ccccc2)n1	1.1	2	143*	-16	-45	98	123	109	106
Cn1c2ccccc2c2cc(C(=O)NNS(=O)(=O)c3ccc(F)cc3)sc21	1.2	1	136*	-9	-42	99	127	96	103
Cc1nc(COC(=O)c2ccc(CO)cc2)cs1	1.1	-8	104	8	-2	107	.	.	.
Cc1cc(C)n(-c2nc(C)nc3c2cnn3-c2ccccc2)n1	1.2	-6	155*	9	-60	106	151*	108	99
COCCN1CCN(Cc2cn[nH]c2-c2cc3ccccc3o2)CC1	1	-1	99	14	7	101	.	.	.
O=[N+]([O-])c1ccc(Cl)c(/C=N/N2CCN(c3ccccc3)CC2)c1	1.4	0	145*	-6	-40	100	135*	100	100
N#C/C(=C(/O)CSc1ncn[nH]1)c1nc2ccccc2[nH]1	0.76	8	143*	-11	-47	93	152*	107	100
CCOC(=O)c1cnn(-c2cc(C)c3ccccc3n2)c1N	1.8	2	170*	5	-75	98	173*	117	107
Cc1ccc(C)c(NC(=S)c2nc3ccccc3s2)c1	1.4	-4	142*	19	-53	104	203*	127*	130*
CN1/C(=C\C=Nc2ccc3ccccc3c2)C(C)(C)c2ccccc21	0.4	8	148*	15	-43	92	119	105	94
Cc1ccc(-c2cc(-c3n[nH]c(=S)n3C)c3ccccc3n2)cc1	1.2	-10	88	-5	18	107	.	.	.
O=Cc1ccc2cccnc2n1	0.88	-7	148*	-1	-49	106	146*	106	103
O=C(c1ccccc1[N+](=O)[O-])n1cnc2ccccc21	0.9	-2	91	15	12	103	.	.	.
